This is an account of results in ChEMBL document CHEMBL1212779, “Ceftobiprole is superior to vancomycin, daptomycin, and linezolid for treatment of experimental endocarditis in rabbits caused by methicillin-resistant Staphylococcus aureus” (Antimicrob Agents Chemother, 2010).

The structures appear in SMILES notation. In brackets after ≈: the same amount, converted by molar mass.

Data set [1] has as its system Staphylococcus aureus. As to the kind of experiment: Antibacterial activity against methicillin-resistant Staphylococcus aureus COL infected New Zealand White rabbit aortic valve endocarditis model assessed as decrease in bacterial colony forming unit in spleen at 18 mg/kg, iv dosed every 24 hrs for 4 days (reference value: 5.1 +/- 0.9 log10CFU per gram tissue). It counts as functional.

Data set [2] deals with Staphylococcus aureus. As to the kind of experiment: Antibacterial activity against methicillin-resistant Staphylococcus aureus COL infected New Zealand White rabbit aortic valve endocarditis model assessed as decrease in bacterial colony forming unit in kidney at 18 mg/kg, iv dosed every 24 hrs for 4 days (reference value: 4.4 +/- 1.0 log10CFU per gram tissue). It is filed as functional.

In data set [3] the test system is Staphylococcus aureus. As to the kind of experiment: Antibacterial activity against methicillin-resistant Staphylococcus aureus COL infected New Zealand White rabbit aortic valve endocarditis model assessed as decrease in bacterial colony forming unit in vegetation at 18 mg/kg, iv dosed every 24 hrs for 4 days (reference value: 8.4 +/- 0.7 log10CFU per gram tissue). It is filed as functional.

The subject of data set [4] is Oryctolagus cuniculus. As to the kind of experiment: Plasma concentration in Staphylococcus aureus COL infected New Zealand White rabbit aortic valve endocarditis model at 25 mg/kg, im dosed every 8 hrs for 4 days. It counts as ADME, organism-based. Details: dose 25 mg/kg, route intramuscular. To be noted: in vivo. Summed up:
(§1)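 Rabbits with catheter-induced aortic valve endocarditis received about 1.5 × 10^7 CFU COL iv in 1 ml 0.9% saline 48 h after catheter placement. Dosing started 16–18 h post-infection. Plasma was sampled 1 h post-dose from at least three rabbits per group and assayed by HPLC against plasma standard curves. Each value is the mean of two determinations; detection limit ≤0.5 μg/ml.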

Data set [5] has as its system Staphylococcus aureus. As to the kind of experiment: Antibacterial activity against methicillin-resistant Staphylococcus aureus COL infected New Zealand White rabbit aortic valve endocarditis model assessed as decrease in bacterial colony forming unit in kidney at 25 mg/kg, im dosed every 8 hrs for 4 days (reference value: 4.4 +/- 1.0 log10CFU per gram tissue). It counts as functional. To be noted: route intramuscular.

Data set [6] relates to Staphylococcus aureus. As to the kind of experiment: Antibacterial activity against methicillin-resistant Staphylococcus aureus COL infected New Zealand White rabbit aortic valve endocarditis model assessed as decrease in bacterial colony forming unit in spleen at 25 mg/kg, im dosed every 8 hrs for 4 days (reference value: 5.1 +/- 0.9 log10CFU per gram tissue). The note with it: route intramuscular. It counts as functional.

For data set [7], the system named is Staphylococcus aureus. The experiment in a line: Antibacterial activity against methicillin-resistant Staphylococcus aureus COL infected New Zealand White rabbit aortic valve endocarditis model assessed as decrease in bacterial colony forming unit in vegetation at 25 mg/kg, im dosed every 8 hrs for 4 days (reference value: 8.4 +/- 0.7 log10CFU per gram tissue). It counts as functional. The note with it: route intramuscular.

Data set [8] has as its system Oryctolagus cuniculus. As to the kind of experiment: Plasma concentration in Staphylococcus aureus COL infected New Zealand White rabbit aortic valve endocarditis model at 75 mg/kg, sc dosed every 8 hrs for 4 days. It counts as ADME, organism-based. Details: dose 75 mg/kg, route subcutaneous. To be noted: in vivo. Summed up:
as §1

The test system of data set [9] is Staphylococcus aureus. The experiment in a line: Antibacterial activity against methicillin-resistant Staphylococcus aureus COL infected New Zealand White rabbit aortic valve endocarditis model assessed as decrease in bacterial colony forming unit in kidney at 75 mg/kg, sc dosed every 8 hrs for 4 days (reference value: 4.4 +/- 1.0 log10CFU per gram tissue). It is filed as functional. The note with it: route subcutaneous.

For data set [10], the system named is Staphylococcus aureus. The experiment in a line: Antibacterial activity against methicillin-resistant Staphylococcus aureus COL infected New Zealand White rabbit aortic valve endocarditis model assessed as decrease in bacterial colony forming unit in spleen at 75 mg/kg, sc dosed every 8 hrs for 4 days (reference value: 5.1 +/- 0.9 log10CFU per gram tissue). It is filed as functional. To be noted: route subcutaneous.

For data set [11], the system named is Staphylococcus aureus. The experiment in a line: Antibacterial activity against methicillin-resistant Staphylococcus aureus COL infected New Zealand White rabbit aortic valve endocarditis model assessed as decrease in bacterial colony forming unit in vegetation at 75 mg/kg, sc dosed every 8 hrs for 4 days (reference value: 8.4 +/- 0.7 log10CFU per gram tissue). It counts as functional. The note with it: route subcutaneous.

In data set [12] the test system is Staphylococcus aureus. The experiment in a line: Antibacterial activity against methicillin-resistant Staphylococcus aureus COL. It counts as functional.
For data set [13], the system named is Staphylococcus aureus. As to the kind of experiment: Antibacterial activity against methicillin-resistant Staphylococcus aureus COL infected New Zealand White rabbit aortic valve endocarditis model assessed as decrease in bacterial colony forming unit in vegetation at 30 mg/kg, iv dosed every 12 hrs for 4 days (reference value: 8.4 +/- 0.7 log10CFU per gram tissue). It is filed as functional.

Data set [14] concerns Staphylococcus aureus. The experiment in a line: Antibacterial activity against methicillin-resistant Staphylococcus aureus COL infected New Zealand White rabbit aortic valve endocarditis model assessed as decrease in bacterial colony forming unit in spleen at 30 mg/kg, iv dosed every 12 hrs for 4 days (reference value: 5.1 +/- 0.9 log10CFU per gram tissue). It is filed as functional.

For data set [15], the system named is Staphylococcus aureus. The experiment in a line: Antibacterial activity against methicillin-resistant Staphylococcus aureus COL infected New Zealand White rabbit aortic valve endocarditis model assessed as decrease in bacterial colony forming unit in kidney at 30 mg/kg, iv dosed every 12 hrs for 4 days (reference value: 4.4 +/- 1.0 log10CFU per gram tissue). It is filed as functional.

The subject of data set [16] is Oryctolagus cuniculus. As to the kind of experiment: Plasma concentration in Staphylococcus aureus COL infected New Zealand White rabbit aortic valve endocarditis model at 30 mg/kg, iv dosed every 12 hrs for 4 days. It counts as ADME, organism-based. Also on record: dose 30 mg/kg, route intravenous. The note with it: in vivo. Put shortly: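 Plasma was drawn 1 h after dosing from at least 3 rabbits and assayed by HPLC. Each value averages two determinations, read from plasma standard curves. The detection limit was ≤0.5 μg/ml.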

The nature of data set [17]: Half life in Staphylococcus aureus COL infected New Zealand White rabbit aortic valve endocarditis model at 30 mg/kg, iv dosed every 12 hrs for 4 days. It is filed as ADME, organism-based, Oryctolagus cuniculus. Details: dose 30 mg/kg, route intravenous. To be noted: in vivo.

As to `CCCCCCCCCC(=O)N[C@@H](Cc1c[nH]c2ccccc12)C(=O)N[C@H](CC(N)=O)C(=O)N[C@@H](CC(=O)O)C(=O)N[C@@H]1C(=O)NCC(=O)N[C@@H](CCCN)C(=O)N[C@@H](CC(=O)O)C(=O)N[C@H](C)C(=O)N[C@@H](CC(=O)O)C(=O)NCC(=O)N[C@H](CO)C(=O)N[C@@H]([C@H](C)CC(=O)O)C(=O)N[C@@H](CC(=O)c2ccccc2N)C(=O)O[C@@H]1C`, the values for the log10CFU/g in data set [1], in data set [2] and in [3] were 2.3, 2.6 and 3.6, respectively.
On to `Nc1nc(/C(=N/O)C(=O)N[C@@H]2C(=O)N3C(C(=O)O)=C(/C=C4\CCN([C@@H]5CCNC5)C4=O)CS[C@H]23)ns1` [CEFTOBIPROLE], for which, in [4], the Cp worked out at 14400 ng/mL. The figures for the log10CFU/g in [5], in [6] and in data set [7] were 1.7, 1.8 and 2.1, respectively.
`CC(=O)NC[C@H]1CN(c2ccc(N3CCOCC3)c(F)c2)C(=O)O1` [LINEZOLID] came in with a Cp in data set [8] of 28200 ng/mL. Besides, the log10CFU/g in data set [9] amounted to 2.5; in data set [10], 2.9; in data set [11] it was 5.9.
For the compound `CCOc1ccc2ccccc2c1C(=O)N[C@@H]1C(=O)N2[C@@H]1SC(C)(C)[C@@H]2C(=O)O` [NAFCILLIN], inhibition of growth in data set [12] (MIC) required 256 µg/mL (≈ 618 µM).
For the compound `CN[C@H](CC(C)C)C(=O)N[C@H]1C(=O)N[C@@H](CC(N)=O)C(=O)N[C@H]2C(=O)N[C@H]3C(=O)N[C@H](C(=O)N[C@H](C(=O)O)c4cc(O)cc(O)c4-c4cc3ccc4O)[C@H](O)c3ccc(c(Cl)c3)Oc3cc2cc(c3O[C@@H]2O[C@H](CO)[C@@H](O)[C@H](O)[C@H]2O[C@H]2C[C@](C)(N)[C@H](O)[C@H](C)O2)Oc2ccc(cc2Cl)[C@H]1O` [VANCOMYCIN], the log10CFU/g in [13] amounted to 5.9; in data set [14] it was 3.3; in [15] it was 3.1. Besides, the Cp in [16] turned out to be 34000 ng/mL. In data set [17], the half-life (commonly how long it takes for the measured level to halve) amounted to 1.33 h.
